Measurements as given in ChEMBL document CHEMBL4308828, “Fragment Based Optimization of Metabotropic Glutamate Receptor 2 (mGluR2) Positive Allosteric Modulators in the Absence of Structural Information” (J Med Chem, 2018).

Legend:
[1] = molecular target: Metabotropic glutamate receptor 2 (Homo sapiens, UniProt Q14416); test: Positive allosteric modulation of human mGluR2 expressed in human Chem1 cells assessed as increase in glutamate-induced intracellular calcium influx preincubated for 30 mins followed by glutamate addition by calcium-5 dye based fluorometric assay; type: functional, cell-based
Chain of Metabotropic glutamate receptor 2 (Q14416 whole entry): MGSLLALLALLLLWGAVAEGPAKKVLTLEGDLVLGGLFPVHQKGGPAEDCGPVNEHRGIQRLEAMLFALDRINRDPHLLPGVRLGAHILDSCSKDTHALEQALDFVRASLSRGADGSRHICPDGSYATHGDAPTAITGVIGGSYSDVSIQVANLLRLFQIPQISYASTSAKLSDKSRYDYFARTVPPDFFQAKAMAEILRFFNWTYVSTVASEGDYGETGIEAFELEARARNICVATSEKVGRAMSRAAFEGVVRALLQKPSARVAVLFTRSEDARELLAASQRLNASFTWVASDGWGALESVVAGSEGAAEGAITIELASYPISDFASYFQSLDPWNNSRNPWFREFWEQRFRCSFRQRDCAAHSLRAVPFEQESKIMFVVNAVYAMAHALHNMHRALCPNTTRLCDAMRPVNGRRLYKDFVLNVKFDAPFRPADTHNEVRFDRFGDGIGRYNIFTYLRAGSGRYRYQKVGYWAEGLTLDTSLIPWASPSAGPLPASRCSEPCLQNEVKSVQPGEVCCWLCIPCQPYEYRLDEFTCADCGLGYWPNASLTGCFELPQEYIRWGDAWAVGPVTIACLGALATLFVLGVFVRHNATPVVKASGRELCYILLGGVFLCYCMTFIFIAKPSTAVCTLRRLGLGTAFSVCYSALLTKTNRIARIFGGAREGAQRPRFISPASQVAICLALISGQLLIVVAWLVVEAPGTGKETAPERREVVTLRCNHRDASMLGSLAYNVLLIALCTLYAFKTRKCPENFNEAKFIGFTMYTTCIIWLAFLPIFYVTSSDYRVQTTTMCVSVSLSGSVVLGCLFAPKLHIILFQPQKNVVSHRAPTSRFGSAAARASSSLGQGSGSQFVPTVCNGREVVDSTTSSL
Summary of the method: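 Chem-1 cells stably expressing human mGlu2, 30000 cells/well, overnight at 37 °C. Loaded with Calcium 5 dye (30 min, 37 °C) in buffer with GPT/pyruvate, washed, then compound or vehicle 30 min at 37 °C. Glutamate at EC5-EC20 added after 20 s baseline; fluorescence 485/525 nm read 40 s. ΔF/F from multiple wells; sigmoid fits give EC50, three independent experiments. Final DMSO 1%.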

[2] = Intrinsic clearance in human liver microsomes at 2.5 uM; type: ADME, Microsome
Summary of the method: (§1)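 Liver microsomes (0.5 mg/mL) of human, Wistar rat or NMRI mouse; compound 2.5 μM initial, incubated for various times. Intrinsic clearance (mL/min·g liver) taken as rate of compound consumption under first-order conditions, Clint = Vmax/KM or V/S when S ≪ KM.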

[3] = Intrinsic clearance in Wistar rat liver microsomes at 2.5 uM; type: ADME, Microsome; summary of the method: as §1
[4] = Intrinsic clearance in NMRI mouse liver microsomes at 2.5 uM; type: ADME, Microsome; summary of the method: as §1
[5] = Plasma concentration in mouse at 30 mg/kg, po; type: ADME, organism-based; conditions: in vivo
Summary of the method: (§2)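 Mice dosed orally at 30 mg/kg; plasma, brain and unbound plasma concentrations measured.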

[6] = Drug uptake in mouse brain at 30 mg/kg, po; type: ADME, organism-based; conditions: in vivo, read-out: Drug uptake; summary of the method: as §2
[7] = Unbound plasma concentration in mouse at 30 mg/kg, po; type: ADME, organism-based; conditions: in vivo; summary of the method: as §2
[8] = test system: Mus musculus; test: Antipsychotic activity in ip dosed ddY mouse assessed as inhibition of PCP-induced hyperlocomotion pretreated followed by PCP addition measured after 60 mins by passive infrared sensor method; type: functional
Summary of the method: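 Male ddY mice, 6 weeks old, acclimated 60 min in test cage, dosed i.p., then immediately PCP 2.5 mg/kg s.c.; locomotor activity recorded 60 min by passive infrared sensor system; ED50 reported.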

Structure (SMILES)	EC50 [1]	Intrinsic clearance [2]	Intrinsic clearance [3]	Intrinsic clearance [4]	concentration [5]	concentration [6]	Cp(f) [7]	ED50 [8]
c1ccc(-c2ccc(Cn3nnc4ccccc43)cc2)cc1	155 nM	7.9 mL/min/g	12.6 mL/min/g	11.4 mL/min/g				
Fc1cc(Cl)ccc1-c1ccc(Cn2nnc3ccccc32)nc1	141 nM	0.8 mL/min/g	2.3 mL/min/g	1.6 mL/min/g				
Clc1ccc(-c2ccc(Cn3nnc4ccccc43)cc2)c(Cl)c1	79 nM	0.6 mL/min/g	1.4 mL/min/g	1.3 mL/min/g				
Fc1cc(Cl)ccc1-c1ccc(Cn2nnc3ccccc32)cc1	28 nM	0.4 mL/min/g	1.3 mL/min/g	1.1 mL/min/g				
Fc1ccc(-c2ccc(Cn3nnc4ccccc43)cc2)c(F)c1	71 nM	0.9 mL/min/g	6.4 mL/min/g	2.3 mL/min/g				
Fc1ccccc1-c1ccc(Cn2nnc3ccccc32)cn1	600 nM							
COc1cccc2c1nnn2CC1CC1	400 nM	1.8 mL/min/g	0.8 mL/min/g	8.3 mL/min/g				
Cn1nnc2c(Br)cccc21	> 5000 nM							
c1ccc(Cn2nnc3ccccc32)cc1	3000 nM	7.9 mL/min/g	1.2 mL/min/g	1 mL/min/g				
CCn1nnc2c(Br)cccc21	2240 nM							
Brc1cccc2c1nnn2Cc1ccccc1	80 nM	4.7 mL/min/g	2 mL/min/g	2.3 mL/min/g				
Brc1ccc(Cn2nnc3c(Br)cccc32)cc1	14 nM	0.4 mL/min/g	2.2 mL/min/g	2.6 mL/min/g				
Fc1ccc(Cn2nnc3c(Br)cccc32)cc1	15 nM	1.2 mL/min/g	1 mL/min/g	1 mL/min/g				
Fc1cc(Br)c2nnn(CC3CC3)c2c1	70 nM	0.4 mL/min/g	0.5 mL/min/g	5.7 mL/min/g				
Clc1ccc(-c2ccc(Cn3nnc4ccccc43)cn2)cc1	70 nM	0.2 mL/min/g	1 mL/min/g	3.8 mL/min/g				
Fc1cc(Cn2nnc3c(Br)cccc32)ccc1Cl	18 nM	0.4 mL/min/g	3.1 mL/min/g	2.2 mL/min/g				
Fc1cc(Cl)ccc1-c1ccc(Cn2nnc3c(Br)cccc32)cn1	6 nM	0.1 mL/min/g	0.4 mL/min/g	3.8 mL/min/g	20 µM	7.1 µM	0.081 µM	47 mg/kg
Brc1ccc(Cn2nnc3c(Br)cccc32)nc1	180 nM	0.3 mL/min/g	0.7 mL/min/g	1.1 mL/min/g				
Brc1cccc2c1nnn2CC1CCCC1	30 nM	7.9 mL/min/g	14.6 mL/min/g	11.4 mL/min/g				
Fc1cc(Cl)ccc1-c1ccc(Cn2nnc3c(F)cccc32)cn1	27 nM	0.1 mL/min/g	0.6 mL/min/g	2.2 mL/min/g				
Fc1cc(Cl)ccc1-c1ccc(Cn2nnc3c(C(F)(F)F)cccc32)cn1	13 nM	0.04 mL/min/g	0.2 mL/min/g	0.1 mL/min/g				
Fc1ccc2c(c1)nnn2Cc1ccc(-c2ccc(Cl)cc2F)nc1	68 nM	0.1 mL/min/g	0.5 mL/min/g	0.7 mL/min/g				
FC(F)(F)c1ccc(-c2ccc(Cn3nnc4ccccc43)cc2)c(Cl)c1	37 nM	0 mL/min/g	0.5 mL/min/g	0.4 mL/min/g				
Fc1ccc(-c2ccc(Cn3nnc4ccccc43)cc2)c(Cl)c1	118 nM	0.7 mL/min/g	2.6 mL/min/g	1.5 mL/min/g				
Clc1ccc(Cn2nnc3c(Br)cccc32)cc1	17 nM	0.6 mL/min/g	2.2 mL/min/g	2 mL/min/g				
Clc1cc(Br)c2nnn(CC3CC3)c2c1	60 nM	0.5 mL/min/g	1.1 mL/min/g	11.4 mL/min/g				
CCCn1nnc2c(Br)cccc21	270 nM	4.7 mL/min/g	0.8 mL/min/g	7.7 mL/min/g				
COc1cc(Br)c2nnn(CC3CC3)c2c1	730 nM							

Continued by falling EC50 [1], values first:

EC50 [1]	Intrinsic clearance [2]	Intrinsic clearance [3]	Intrinsic clearance [4]	concentration [5]	concentration [6]	Cp(f) [7]	Structure (SMILES)	ED50 [8]
1070 nM							Fc1cccc2c1nnn2CC1CC1	
620 nM							N#Cc1cccc2c1nnn2CC1CC1	
290 nM							Clc1ccc(Cn2nnc3c(Br)cccc32)cn1	
210 nM							Brc1ccc(Cn2nnc3c(Br)cccc32)cn1	
190 nM	1.8 mL/min/g	3.5 mL/min/g	3 mL/min/g				Fc1ccc(Cn2nnc3c(Br)cccc32)c(Cl)c1	
140 nM	0.1 mL/min/g	0.2 mL/min/g	7.7 mL/min/g				FC(F)(F)c1cc(Br)c2nnn(CC3CC3)c2c1	
140 nM	4.2 mL/min/g	4 mL/min/g	3.5 mL/min/g				CC(C)Cn1nnc2c(Br)cccc21	
90 nM	4.2 mL/min/g	0.5 mL/min/g	5.7 mL/min/g				Clc1cccc2c1nnn2CC1CC1	
86 nM	0.1 mL/min/g	1 mL/min/g	2.2 mL/min/g				Fc1ccc2nnn(Cc3ccc(-c4ccc(Cl)cc4F)nc3)c2c1	
70 nM	1.3 mL/min/g	0.6 mL/min/g	7.7 mL/min/g				Brc1cccc2c1nnn2CC1CC1	
64 nM	0.2 mL/min/g	1.8 mL/min/g	1.7 mL/min/g				Fc1ccccc1Cn1nnc2c(Br)cccc21	
60 nM	9.5 mL/min/g	4.4 mL/min/g	8.3 mL/min/g				CCCCn1nnc2c(Br)cccc21	
50 nM	0.6 mL/min/g	2.3 mL/min/g	15.3 mL/min/g				Brc1cc(Br)c2nnn(CC3CC3)c2c1	
33 nM	0.05 mL/min/g	0.1 mL/min/g	1.6 mL/min/g				N#Cc1cccc2c1nnn2Cc1ccc(-c2ccc(Cl)cc2F)nc1	
29 nM	0.1 mL/min/g	0.4 mL/min/g	1.2 mL/min/g				Fc1cc(C(F)(F)F)ccc1-c1ccc(Cn2nnc3ccccc32)cc1	
23 nM	0.5 mL/min/g	3.8 mL/min/g	1.3 mL/min/g				Fc1cc(Cl)ccc1Cn1nnc2c(Br)cccc21	
20 nM	8.7 mL/min/g	12 mL/min/g	11.4 mL/min/g				Brc1cccc2c1nnn2CC1CCC1	
18 nM	1.8 mL/min/g	1.6 mL/min/g	1.3 mL/min/g				Fc1cccc(Cn2nnc3c(Br)cccc32)c1	
10 nM	11.9 mL/min/g	16.2 mL/min/g	15.3 mL/min/g				Brc1cccc2c1nnn2CC1CCCCC1	
